pIC50: −log10 of the molar value.
Each compound was assayed on Clostridioides difficile (assay: (§1) Antibacterial activity against Clostridium difficile R20291 assessed as inhibition of spore germination in presence of 6 mM taurocholate and 12 mM glycine measured every minute for 2 hrs by standard optical density assay).
Assay type: functional, organism-based
Procedure, shortened: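 IC50 was determined on R20291 spores across a range of compound concentrations in sodium phosphate medium with 6 mM taurocholate and 12 mM glycine. Germination was read as the decrease in absorbance at 580 nm.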

Row | SMILES | pIC50
1 | Cc1cc(F)ccc1NC(=O)CC[C@@H](C)[C@H]1CC[C@H]2[C@@H]3[C@H](O)C[C@@H]4C[C@H](O)CC[C@]4(C)[C@H]3C[C@H](O)[C@]12C | 4.62
2 | C#CCNC(=O)CC[C@@H](C)[C@H]1CC[C@H]2[C@@H]3[C@H](O)C[C@@H]4C[C@H](O)CC[C@]4(C)[C@H]3C[C@H](O)[C@]12C | 3.86
3 | C[C@H](CCC(=O)Nc1cccc(N)c1)[C@H]1CC[C@H]2[C@@H]3[C@H](O)C[C@@H]4C[C@H](O)CC[C@]4(C)[C@H]3C[C@H](O)[C@]12C.Cl | 4.49
4 | C[C@H](CCC(=O)NC1CCCCC1)[C@H]1CC[C@H]2[C@@H]3[C@H](O)C[C@@H]4C[C@H](O)CC[C@]4(C)[C@H]3C[C@H](O)[C@]12C | 4.02

What follows are compounds tested on Clostridioides difficile (assay: as §1, with “germination by measuring heat activated spore germination levels at 125 uM” for “germination”, “assay relative to control” for “assay”).
Assay type: functional
Design: scale not given: the % may be the effect or the level left
Procedure, shortened: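 R20291 spores were screened at a single 125 µM concentration, with germination followed as the fall in absorbance at 580 nm. Compounds not soluble at 125 µM by visual inspection were discarded. Inhibition is relative to untreated spore samples.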

Row | SMILES | Activity [%]
5 | Cc1cc(F)ccc1NC(=O)CC[C@@H](C)[C@H]1CC[C@H]2[C@@H]3[C@H](O)C[C@@H]4C[C@H](O)CC[C@]4(C)[C@H]3C[C@H](O)[C@]12C | 37
6 | C#CCNC(=O)CC[C@@H](C)[C@H]1CC[C@H]2[C@@H]3[C@H](O)C[C@@H]4C[C@H](O)CC[C@]4(C)[C@H]3C[C@H](O)[C@]12C | 59
7 | C[C@H](CCC(=O)NCCCCNC(=O)OC(C)(C)C)[C@H]1CC[C@H]2[C@@H]3[C@H](O)C[C@@H]4C[C@H](O)CC[C@]4(C)[C@H]3C[C@H](O)[C@]12C | 117
8 | C[C@H](CCC(=O)NCCN1CCCC1)[C@H]1CC[C@H]2[C@@H]3[C@H](O)C[C@@H]4C[C@H](O)CC[C@]4(C)[C@H]3C[C@H](O)[C@]12C | 101
9 | C[C@H](CCC(=O)Nc1cccc(N)c1)[C@H]1CC[C@H]2[C@@H]3[C@H](O)C[C@@H]4C[C@H](O)CC[C@]4(C)[C@H]3C[C@H](O)[C@]12C.Cl | 59
10 | COC(=O)C(NC(=O)CC[C@@H](C)[C@H]1CC[C@H]2[C@@H]3[C@H](O)C[C@@H]4C[C@H](O)CC[C@]4(C)[C@H]3C[C@H](O)[C@]12C)C(C)C (stereo partly specified) | 100
11 | C[C@H](CCC(=O)NC1CCCCC1)[C@H]1CC[C@H]2[C@@H]3[C@H](O)C[C@@H]4C[C@H](O)CC[C@]4(C)[C@H]3C[C@H](O)[C@]12C | 47
12 | C[C@H](CCC(=O)NCc1cccnc1)[C@H]1CC[C@H]2[C@@H]3[C@H](O)C[C@@H]4C[C@H](O)CC[C@]4(C)[C@H]3C[C@H](O)[C@]12C | 94
13 | Cc1csc(NC(=O)CC[C@@H](C)[C@H]2CC[C@H]3[C@@H]4[C@H](O)C[C@@H]5C[C@H](O)CC[C@]5(C)[C@H]4C[C@H](O)[C@]23C)n1 | 84
14 | CCOC(=O)c1ccc(NC(=O)CC[C@@H](C)[C@H]2CC[C@H]3[C@@H]4[C@H](O)C[C@@H]5C[C@H](O)CC[C@]5(C)[C@H]4C[C@H](O)[C@]23C)cc1 | 105
15 | C[C@H](CCC(=O)NCc1ccccn1)[C@H]1CC[C@H]2[C@@H]3[C@H](O)C[C@@H]4C[C@H](O)CC[C@]4(C)[C@H]3C[C@H](O)[C@]12C | 93
16 | C[C@H](CCC(=O)Nc1cccc(NC(=O)OC(C)(C)C)c1)[C@H]1CC[C@H]2[C@@H]3[C@H](O)C[C@@H]4C[C@H](O)CC[C@]4(C)[C@H]3C[C@H](O)[C@]12C | 89
17 | CCOC(=O)c1cccc(NC(=O)CC[C@@H](C)[C@H]2CC[C@H]3[C@@H]4[C@H](O)C[C@@H]5C[C@H](O)CC[C@]5(C)[C@H]4C[C@H](O)[C@]23C)c1 | 109
18 | C[C@H](CCC(=O)NCc1ccccc1N)[C@H]1CC[C@H]2[C@@H]3[C@H](O)C[C@@H]4C[C@H](O)CC[C@]4(C)[C@H]3C[C@H](O)[C@]12C | 95
19 | C[C@H](CCC(=O)NCc1ccc([N+](=O)[O-])cc1)[C@H]1CC[C@H]2[C@@H]3[C@H](O)C[C@@H]4C[C@H](O)CC[C@]4(C)[C@H]3C[C@H](O)[C@]12C | 88
20 | COc1ccc(CNC(=O)CC[C@@H](C)[C@H]2CC[C@H]3[C@@H]4[C@H](O)C[C@@H]5C[C@H](O)CC[C@]5(C)[C@H]4C[C@H](O)[C@]23C)c(OC)c1 | 85
21 | C[C@H](CCC(=O)NCc1ccc(Cl)c(Cl)c1)[C@H]1CC[C@H]2[C@@H]3[C@H](O)C[C@@H]4C[C@H](O)CC[C@]4(C)[C@H]3C[C@H](O)[C@]12C | 111
22 | C[C@H](CCC(=O)Nc1ccc(NC(=O)OC(C)(C)C)cc1)[C@H]1CC[C@H]2[C@@H]3[C@H](O)C[C@@H]4C[C@H](O)CC[C@]4(C)[C@H]3C[C@H](O)[C@]12C | 100
23 | C[C@H](CCC(=O)NCCN1C(=O)c2ccccc2C1=O)[C@H]1CC[C@H]2[C@@H]3[C@H](O)C[C@@H]4C[C@H](O)CC[C@]4(C)[C@H]3C[C@H](O)[C@]12C | 78
24 | C[C@H](CCC(=O)NCCCO)[C@H]1CC[C@H]2[C@@H]3[C@H](O)C[C@@H]4C[C@H](O)CC[C@]4(C)[C@H]3C[C@H](O)[C@]12C | 92
25 | C[C@H](CCC(=O)Nc1cccc(S(=O)(=O)O)c1)[C@H]1CC[C@H]2[C@@H]3[C@H](O)C[C@@H]4C[C@H](O)CC[C@]4(C)[C@H]3C[C@H](O)[C@]12C | 102

Row | SMILES | Activity [%]
26 | C[C@H](CCC(=O)NCC(c1ccccc1)c1ccccc1)[C@H]1CC[C@H]2[C@@H]3[C@H](O)C[C@@H]4C[C@H](O)CC[C@]4(C)[C@H]3C[C@H](O)[C@]12C | 101
27 | C[C@H](CCC(=O)NC(Cc1ccccc1)C(=O)O)[C@H]1CC[C@H]2[C@@H]3[C@H](O)C[C@@H]4C[C@H](O)CC[C@]4(C)[C@H]3C[C@H](O)[C@]12C (stereo partly specified) | 108
28 | C[C@H](CCC(=O)NCCCN1C(=O)c2ccccc2C1=O)[C@H]1CC[C@H]2[C@@H]3[C@H](O)C[C@@H]4C[C@H](O)CC[C@]4(C)[C@H]3C[C@H](O)[C@]12C | 82
29 | C[C@H](CCC(=O)NCc1ccccc1)[C@H]1CC[C@H]2[C@@H]3[C@H](O)C[C@@H]4C[C@H](O)CC[C@]4(C)[C@H]3C[C@H](O)[C@]12C | 70
30 | C[C@H](CCC(=O)NCCC#N)[C@H]1CC[C@H]2[C@@H]3[C@H](O)C[C@@H]4C[C@H](O)CC[C@]4(C)[C@H]3C[C@H](O)[C@]12C | 112
31 | COc1ccc(CCNC(=O)CC[C@@H](C)[C@H]2CC[C@H]3[C@@H]4[C@H](O)C[C@@H]5C[C@H](O)CC[C@]5(C)[C@H]4C[C@H](O)[C@]23C)c(OC)c1 | 101
32 | C[C@H](CCC(=O)NCCCN1C(=O)C(=O)c2ccccc21)[C@H]1CC[C@H]2[C@@H]3[C@H](O)C[C@@H]4C[C@H](O)CC[C@]4(C)[C@H]3C[C@H](O)[C@]12C | 95
33 | C[C@H](CCC(=O)Nc1cccc(C(N)=O)c1)[C@H]1CC[C@H]2[C@@H]3[C@H](O)C[C@@H]4C[C@H](O)CC[C@]4(C)[C@H]3C[C@H](O)[C@]12C | 85
34 | C[C@H](CCC(=O)NCCCCN)[C@H]1CC[C@H]2[C@@H]3[C@H](O)C[C@@H]4C[C@H](O)CC[C@]4(C)[C@H]3C[C@H](O)[C@]12C.Cl | 104
35 | C[C@H](CCC(=O)NCCc1cccs1)[C@H]1CC[C@H]2[C@@H]3[C@H](O)C[C@@H]4C[C@H](O)CC[C@]4(C)[C@H]3C[C@H](O)[C@]12C | 93
36 | COc1ccc(NC(=O)CC[C@@H](C)[C@H]2CC[C@H]3[C@@H]4[C@H](O)C[C@@H]5C[C@H](O)CC[C@]5(C)[C@H]4C[C@H](O)[C@]23C)c(OC)c1 | 93
37 | C[C@H](CCC(=O)NCc1ccc(N)cc1)[C@H]1CC[C@H]2[C@@H]3[C@H](O)C[C@@H]4C[C@H](O)CC[C@]4(C)[C@H]3C[C@H](O)[C@]12C | 104
38 | C[C@H](CCC(=O)NCc1ccc(S(N)(=O)=O)cc1)[C@H]1CC[C@H]2[C@@H]3[C@H](O)C[C@@H]4C[C@H](O)CC[C@]4(C)[C@H]3C[C@H](O)[C@]12C | 109
39 | CCOC(=O)CCCNC(=O)CC[C@@H](C)[C@H]1CC[C@H]2[C@@H]3[C@H](O)C[C@@H]4C[C@H](O)CC[C@]4(C)[C@H]3C[C@H](O)[C@]12C | 95
40 | C[C@H](CCC(=O)NCCCN)[C@H]1CC[C@H]2[C@@H]3[C@H](O)C[C@@H]4C[C@H](O)CC[C@]4(C)[C@H]3C[C@H](O)[C@]12C.Cl | 124
41 | COc1cc(CNC(=O)CC[C@@H](C)[C@H]2CC[C@H]3[C@@H]4[C@H](O)C[C@@H]5C[C@H](O)CC[C@]5(C)[C@H]4C[C@H](O)[C@]23C)cc(OC)c1 | 99
42 | C[C@H](CCC(=O)Nc1ccc(N)cc1)[C@H]1CC[C@H]2[C@@H]3[C@H](O)C[C@@H]4C[C@H](O)CC[C@]4(C)[C@H]3C[C@H](O)[C@]12C.Cl | 82
43 | C[C@H](CCC(=O)NCCc1ccccc1)[C@H]1CC[C@H]2[C@@H]3[C@H](O)C[C@@H]4C[C@H](O)CC[C@]4(C)[C@H]3C[C@H](O)[C@]12C | 104
44 | COC(=O)C(Cc1ccccc1)NC(=O)CC[C@@H](C)[C@H]1CC[C@H]2[C@@H]3[C@H](O)C[C@@H]4C[C@H](O)CC[C@]4(C)[C@H]3C[C@H](O)[C@]12C (stereo partly specified) | 84
45 | C[C@H](CCC(=O)NC(CCC(=O)O)C(=O)O)[C@H]1CC[C@H]2[C@@H]3[C@H](O)C[C@@H]4C[C@H](O)CC[C@]4(C)[C@H]3C[C@H](O)[C@]12C (stereo partly specified) | 114
46 | COc1ccc(NC(=O)CC[C@@H](C)[C@H]2CC[C@H]3[C@@H]4[C@H](O)C[C@@H]5C[C@H](O)CC[C@]5(C)[C@H]4C[C@H](O)[C@]23C)cc1 | 79
